Results taken from ChEMBL document CHEMBL4020818, “Novel Sigma Receptor Ligand-Nitric Oxide Photodonors: Molecular Hybrids for Double-Targeted Antiproliferative Effect” (J Med Chem, 2017).
The source made the active and inactive calls.

Legend:
[1] = target: Sigma non-opioid intracellular receptor 1 (Cavia porcellus, UniProt Q60492); assay: Displacement of [3H]-(+)-pentazocine from sigma 1 receptor in guinea pig brain membranes after 150 mins by liquid scintillation counting method; format: cell membranes, Membrane
How it was run: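 Separated by filtration on PEI-presoaked GF/B filters, washed with ice-cold buffer, counted by liquid scintillation.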

[2] = target: Sigma intracellular receptor 2 (Homo sapiens, UniProt Q5BJF2); assay: Displacement of [3H]-DTG from sigma 2 receptor (unknown origin) after 120 mins by liquid scintillation counting method
[3] = Selectivity ratio of Ki for sigma 1 receptor in guinea pig brain membranes to Ki for sigma 2 receptor (unknown origin); format: cell membranes
[4] = Solubility of the compound in water/methanol (1:1) mixture; format: physicochemical; settings: buffer
[5] = Stability of the compound in water/methanol (1:1) mixture assessed as nitric oxide release under light irradiation by amperometric detection method; format: physicochemical; settings: buffer
[6] = Dark toxicity in human MCF7 cells assessed as decrease in cell viability after 24 hrs by MTT assay; format: cell-based
How it was run: (§1)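 Cells seeded at 10 × 10^3 per well, grown 24 h, then exposed in the dark for 24 h at 37 °C to compound (DMSO stock diluted in medium), top concentration 100 µM. MTT 0.5% added for 4 h, formazan dissolved in DMSO, read at 550 nm. Viability is expressed relative to untreated controls. EC50 comes from a variable-slope sigmoidal fit; quadruplicate wells, mean ± SEM.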

[7] = Dark toxicity in human A2058 cells assessed as decrease in cell viability after 24 hrs by MTT assay; format: cell-based; how it was run: as §1
[8] = Dark toxicity in human NCTC-2544 cells assessed as decrease in cell viability after 24 hrs by MTT assay; format: cell-based; how it was run: as §1
MCF7 [9] = assay: Phototoxicity in human MCF7 cells assessed as decrease in cell viability at 10 to 50 uM preincubated for 24 hrs followed by light irradiation for 15 mins by MTT assay; format: functional, cell-based
How it was run: (§2)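 Cells preincubated 24 h with graded compound concentrations, medium then replaced with phenol red-free medium. Irradiated 15 min with a 150 W Xe lamp through a 390 nm cutoff filter; untreated cells also irradiated. Viability by MTT (0.5%, 4 h, DMSO, 550 nm) as percent of untreated controls; quadruplicate wells, mean ± SD.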

MCF7 [10] = assay: Dark toxicity in human MCF7 cells assessed as decrease in cell viability at 10 to 50 uM after 24 hrs by MTT assay; format: cell-based; settings: mcf7, 24 h
How it was run: (§3)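 Dark arm of the light experiments. Cells were seeded at 10 × 10^3 per well, precultured 24 h, then incubated 24 h at 37 °C with graded compound concentrations without irradiation. Viability was read by MTT (0.5%, 4 h, DMSO, 550 nm) as percent of untreated controls; quadruplicate wells, mean ± SD.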

A2058 [11] = assay: Phototoxicity in human A2058 cells assessed as decrease in cell viability at 10 to 50 uM preincubated for 24 hrs followed by light irradiation for 15 mins by MTT assay; format: functional, cell-based; how it was run: as §2
A2058 [12] = assay: Dark toxicity in human A2058 cells assessed as decrease in cell viability at 10 to 50 uM after 24 hrs by MTT assay; format: cell-based; settings: a2058, 24 h; how it was run: as §3
NCTC-2544 [13] = assay: Phototoxicity in human NCTC-2544 cells assessed as decrease in cell viability at 10 to 50 uM preincubated for 24 hrs followed by light irradiation for 15 mins by MTT assay; format: cell-based; settings: nctc-2544, 0.25 h; how it was run: as §2
NCTC-2544 [14] = assay: Dark toxicity in human NCTC-2544 cells assessed as decrease in cell viability at 10 to 50 uM after 24 hrs by MTT assay; format: cell-based; settings: nctc-2544, 24 h; how it was run: as §3
[15] = Stability in human MCF7 cells assessed as nitric oxide release under light irradiation at 50 uM preincubated for 24 hrs followed by light irradiation for 15 mins by DCF-DA dye-based fluorescence microscopic method; format: ADME, cell-based; settings: mcf7, 0.25 h
How it was run: (§4)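 Cells plated on glass coverslips at 50,000, attached overnight, serum-starved 24 h, then treated with compound for 24 h. Loaded with 10 µM DCF-DA for 1 h, washed in PBS, irradiated in phenol red-free medium (Xe lamp, 390 nm cutoff, 15 min). Fixed in 4% PFA and imaged by fluorescence microscopy at 10x and 40x, dark versus light.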

[16] = Stability in human MCF7 cells assessed as nitric oxide release under light irradiation at 50 uM preincubated for 24 hrs followed by light irradiation for 15 mins by Griess assay; format: ADME, cell-based; settings: mcf7, 0.25 h
How it was run: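 After 50 µM compound treatment and irradiation (or dark control), cells were pelleted and lysed in hypotonic solution. Supernatant mixed 1:1 with Griess reagent, 30 min at 37 °C in the dark, absorbance read at 545 nm. Normalised to protein content; total nitrite quantified against a sodium nitrite standard.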

[17] = Stability of the compound in water/methanol (1:1) mixture assessed as nitric oxide release under dark condition at 50 uM by amperometric detection method; format: physicochemical; settings: buffer
[18] = Stability of the compound in water/methanol (1:1) mixture assessed as nitric oxide release under light irradiation at 50 uM by amperometric detection method; format: physicochemical; settings: buffer
A2058 [19] = assay: Phototoxicity in human A2058 cells assessed as decrease in cell viability at 10 to 25 uM preincubated for 24 hrs followed by light irradiation for 15 mins by MTT assay; format: functional, cell-based
How it was run: (§5)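 Cells seeded at 10 × 10^3 per well and grown 24 h. Compound from DMSO stock, diluted in medium, incubated 24 h at 37 °C. Medium then swapped for phenol red-free medium and cells irradiated 15 min (150 W Xe lamp, 390 nm cutoff). MTT (0.5%) for 4 h, formazan in DMSO, OD 550 nm; viability as % of untreated controls. Quadruplicate wells, ≥2 repeats.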

A2058 [20] = assay: Phototoxicity in human A2058 cells assessed as decrease in cell viability at 50 uM preincubated for 24 hrs followed by light irradiation for 15 mins by MTT assay; format: functional, cell-based; how it was run: as §5
MCF7 [21] = assay: Phototoxicity in human MCF7 cells assessed as decrease in cell viability at 0.01 to 10 uM preincubated for 24 hrs followed by light irradiation for 15 mins by MTT assay; format: functional, cell-based; how it was run: as §2
MCF7 [22] = assay: Dark toxicity in human MCF7 cells assessed as decrease in cell viability at 0.01 to 10 uM after 24 hrs by MTT assay; format: cell-based; settings: mcf7, 24 h; how it was run: as §3
A2058 [23] = assay: Phototoxicity in human A2058 cells assessed as decrease in cell viability at 1 to 10 uM preincubated for 24 hrs followed by light irradiation for 15 mins by MTT assay; format: functional, cell-based; how it was run: as §2
NCTC-2544 [24] = assay: Phototoxicity in human NCTC-2544 cells assessed as decrease in cell viability at 0.01 to 10 uM preincubated for 24 hrs followed by light irradiation for 15 mins by MTT assay; format: cell-based; settings: nctc-2544, 0.25 h; how it was run: as §2
NCTC-2544 [25] = assay: Dark toxicity in human NCTC-2544 cells assessed as decrease in cell viability at 0.01 to 10 uM after 24 hrs by MTT assay; format: cell-based; settings: nctc-2544, 24 h; how it was run: as §3
[26] = Stability in human MCF7 cells assessed as nitric oxide release under light irradiation at 10 uM preincubated for 24 hrs followed by light irradiation for 15 mins by DCF-DA dye-based fluorescence microscopic method; format: ADME, cell-based; settings: mcf7, 0.25 h; how it was run: as §4
[27] = Stability in human A2058 cells assessed as nitric oxide release under light irradiation at 10 uM preincubated for 24 hrs followed by light irradiation for 15 mins by DCF-DA dye-based fluorescence microscopic method; format: ADME, cell-based; settings: a2058, 0.25 h; how it was run: as §4

Sequence of Sigma intracellular receptor 2 (Q5BJF2 whole entry): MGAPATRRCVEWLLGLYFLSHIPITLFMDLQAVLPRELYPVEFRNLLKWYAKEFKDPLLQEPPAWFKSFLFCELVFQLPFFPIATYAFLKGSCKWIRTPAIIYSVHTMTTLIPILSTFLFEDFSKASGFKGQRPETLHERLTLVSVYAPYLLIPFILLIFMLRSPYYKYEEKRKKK
Sequence of Sigma non-opioid intracellular receptor 1 (Q60492 whole entry): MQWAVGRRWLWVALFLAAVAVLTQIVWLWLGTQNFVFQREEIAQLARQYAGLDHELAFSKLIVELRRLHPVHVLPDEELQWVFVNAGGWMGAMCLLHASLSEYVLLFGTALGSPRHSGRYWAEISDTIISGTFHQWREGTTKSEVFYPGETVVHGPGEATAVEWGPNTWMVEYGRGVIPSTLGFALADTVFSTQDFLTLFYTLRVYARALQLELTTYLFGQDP

SMILES: O=[N+]([O-])c1ccc(NCCCCN2CCC(Cc3ccccc3)CC2)cc1C(F)(F)F
- Ki [1]: 0.02 µM
- Ki [2]: 0.0084 µM
- Ratio Ki [3]: 2.38
- solubility [4]: Soluble
- Stability [5]: Unstable

SMILES: O=[N+]([O-])c1ccc(NCCN2CCC(Cc3ccccc3)CC2)cc1C(F)(F)F
- Ki [1]: 0.0407 µM
- Ki [2]: 0.0761 µM
- Ratio Ki [3]: 0.53
- solubility [4]: Soluble
- Stability [5]: Unstable

SMILES: COc1cc2c(cc1OC)CN(CCNc1ccc([N+](=O)[O-])c(C(F)(F)F)c1)CC2
- Ki [1]: 3.92 µM
- Ki [2]: 0.0238 µM
- Ratio Ki [3]: 164
- solubility [4]: Soluble
- Stability [5]: Unstable
- EC50 at 24 h ([6]; read-out: EC50): > 100 µM
- EC50 at 24 h ([6]; read-out: pEC50 (converted)): > 100 µM
- EC50 at 24 h ([7]; read-out: EC50): > 100 µM
- EC50 at 24 h ([7]; read-out: pEC50 (converted)): > 100 µM
- EC50 at 24 h ([8]; read-out: EC50): > 100 µM
- EC50 at 24 h ([8]; read-out: pEC50 (converted)): > 100 µM
- Activity (MCF7 [9]): Active
- Activity (MCF7 [10]): Non-Toxic
- Activity (A2058 [11]): inactive
- Activity (A2058 [12]): Non-Toxic
- Activity (NCTC-2544 [13]): Non-Toxic
- Activity (NCTC-2544 [14]): Non-Toxic
- Stability [15]: Unstable
- Stability [16]: Unstable

SMILES: COc1cc2c(cc1OC)CN(CCCNc1ccc([N+](=O)[O-])c(C(F)(F)F)c1)CC2
- Ki [1]: 0.212 µM
- Ki [2]: 0.0162 µM
- Ratio Ki [3]: 13.1
- solubility [4]: Soluble
- Stability [5]: Unstable

SMILES: COc1cc2c(cc1OC)CN(CCCCCNc1ccc([N+](=O)[O-])c(C(F)(F)F)c1)CC2
- Ki [1]: 0.0394 µM
- Ki [2]: 0.0255 µM
- Ratio Ki [3]: 1.55
- solubility [4]: Soluble
- Stability [17]: Stable
- Stability [18]: Unstable
- EC50 at 24 h ([6]; read-out: EC50): > 100 µM
- EC50 at 24 h ([6]; read-out: pEC50 (converted)): > 100 µM
- EC50 at 24 h ([7]; read-out: EC50): > 100 µM
- EC50 at 24 h ([7]; read-out: pEC50 (converted)): > 100 µM
- EC50 at 24 h ([8]; read-out: EC50): > 100 µM
- EC50 at 24 h ([8]; read-out: pEC50 (converted)): > 100 µM
- Activity (MCF7 [9]): Active
- Activity (NCTC-2544 [13]): Non-Toxic
- Activity (NCTC-2544 [14]): Non-Toxic
- Stability [15]: Unstable
- Stability [16]: Unstable
- Activity (A2058 [19]): inactive
- Activity (A2058 [20]): Active

SMILES: COc1cccc2c1C(=O)c1c(O)c3c(c(O)c1C2=O)C[C@@](O)(C(=O)CO)C[C@@H]3O[C@H]1C[C@H](N)[C@H](O)[C@H](C)O1 [DOXORUBICIN]
- EC50 at 24 h ([6]; read-out: EC50): 15.3 µM
- EC50 at 24 h ([6]; read-out: pEC50 (converted)): 15.5 µM
- EC50 at 24 h ([7]; read-out: EC50): 6.5 µM
- EC50 at 24 h ([7]; read-out: pEC50 (converted)): 6.46 µM
- EC50 at 24 h ([8]; read-out: EC50): 32.5 µM
- EC50 at 24 h ([8]; read-out: pEC50 (converted)): 32.4 µM

SMILES: O=[N+]([O-])c1ccc(NCCCN2CCC(Cc3ccccc3)CC2)cc1C(F)(F)F
- Ki [1]: 0.0416 µM
- Ki [2]: 0.0223 µM
- Ratio Ki [3]: 1.87
- solubility [4]: Soluble
- Stability [5]: Unstable

SMILES: COc1cc2c(cc1OC)CN(CCCCNc1ccc([N+](=O)[O-])c(C(F)(F)F)c1)CC2
- Ki [1]: 0.0378 µM
- Ki [2]: 0.023 µM
- Ratio Ki [3]: 1.64
- solubility [4]: Soluble
- Stability [5]: Unstable

SMILES: O=[N+]([O-])c1ccc(NCCCCCN2CCC(Cc3ccccc3)CC2)cc1C(F)(F)F
- Ki [1]: 0.0404 µM
- Ki [2]: 0.024 µM
- Ratio Ki [3]: 1.68
- solubility [4]: Soluble
- Stability [5]: Unstable
- EC50 at 24 h ([6]; read-out: EC50): 14.9 µM
- EC50 at 24 h ([6]; read-out: pEC50 (converted)): 14.8 µM
- EC50 at 24 h ([7]; read-out: EC50): 14.2 µM
- EC50 at 24 h ([7]; read-out: pEC50 (converted)): 14.1 µM
- EC50 at 24 h ([8]; read-out: EC50): 15 µM
- EC50 at 24 h ([8]; read-out: pEC50 (converted)): 15.1 µM
- Activity (MCF7 [21]): Active
- Activity (MCF7 [22]): Non-Toxic
- Activity (A2058 [23]): Active
- Activity (NCTC-2544 [24]): Non-Toxic
- Activity (NCTC-2544 [25]): Non-Toxic
- Stability [26]: Unstable
- Stability [27]: Unstable
